Reference: ChEMBL document CHEMBL1123083, “Synthesis and antiherpetic activity of (S)-, (R)-, and (+/-)-9-[(2,3-dihydroxy-1-propoxy)methyl]guanine, linear isomers of 2'-nor-2'-deoxyguanosine” (J Med Chem, 1985)
In brackets after ≈: the same amount, converted by molar mass. Activity calls are given as the source filed them. The rule behind the calls is not given here.

How the values were obtained:
Human alphaherpesvirus 1 [1] = assay: Efficacy was evaluated against Oraficial HSV-1 infection in mice with lesions administered topically at a dose 1 mg/kg per day.; type: ADME, organism-based; details: mouse, in vivo
Method in brief: (§1)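 Mice were infected orofacially with HSV-1 strain S. Each treatment was 10 μL of compound at the stated percent concentration in a hydroalcoholic vehicle. Application began 3 h after infection and was repeated at 3-h intervals: three treatments on day 1 and four on each of the next 2 days. Lesion incidence and average lesion score were read on day 7 (95% CI). Significance was judged against placebo (p < 0.05).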

Human alphaherpesvirus 1 [2] = assay: Efficacy was evaluated against Systemic HSV-1 infection in mice at a daily dose of 0.8 mg/kg administered subcutaneously.; type: ADME, organism-based; design: dose 0.8 mg/kg, route subcutaneous; details: mouse, in vivo, sc
Method in brief: (§2)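 ICR/Ha mice (10–20 g, mixed sex) were infected intraperitoneally with 50–100 LD50 of HSV-1 Schooler. Subcutaneous dosing of 0.1 mL twice daily for 4 days started immediately after infection. Groups were of about 10 mice. Survival was recorded daily for 15 days and reported as survivors/total and mean survival time (95% CI). Transformed survival times were compared with placebo-treated infected mice (p < 0.05).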

Human alphaherpesvirus 1 [3] = assay: Efficacy was evaluated against Oraficial HSV-1 infection in mice with lesions administered orally at dose 0.8 mg/kg per day; Tested mice 10; type: ADME, organism-based; design: route oral; details: mouse, in vivo, po
Method in brief: (§3)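 HSV-1 strain S inoculated in the orofacial area of mice as previously described. Half-daily doses given by gavage 8 h apart, starting 3 h after infection, for 7 days. On day 7 after infection, mice with lesions per group and average lesion score were recorded (95% confidence interval). Significance was judged against placebo-treated infected mice (p < 0.05).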

Human alphaherpesvirus 1 [4] = assay: Efficacy was evaluated against Oraficial HSV-1 infection in mice with lesions administered topically at a dose 0.02 mg/kg per day; Tested mice 10; type: ADME, organism-based; details: mouse, in vivo; method in brief: as §1
Human alphaherpesvirus 1 [5] = assay: Efficacy was evaluated against Oraficial HSV-1 infection in mice with lesions administered topically at a dose 0.06 mg/kg per day; Tested mice 10; type: ADME, organism-based; details: mouse, in vivo; method in brief: as §1
Human alphaherpesvirus 1 [6] = assay: Efficacy was evaluated against Oraficial HSV-1 infection in mice with lesions administered topically at a dose 0.25 mg/kg per day; Tested mice 10; type: ADME, organism-based; details: mouse, in vivo; method in brief: as §1
Human alphaherpesvirus 1 [7] = assay: Efficacy was evaluated against Oraficial HSV-1 infection in mice with lesions administered topically at a dose 1 mg/kg per day; Tested mice 10; type: ADME, organism-based; details: mouse, in vivo; method in brief: as §1
Human alphaherpesvirus 1 [8] = assay: Efficacy was evaluated against Systemic HSV-1 infection in mice at a daily dose of 12.5 mg/kg administered subcutaneously.; type: ADME, organism-based; design: dose 12.5 mg/kg, route subcutaneous; details: mouse, in vivo, sc; method in brief: as §2
Human alphaherpesvirus 1 [9] = assay: Efficacy was evaluated against Systemic HSV-1 infection in mice at a daily dose of 12.5 mg/kg administered orally.; type: ADME, organism-based; design: dose 12.5 mg/kg; details: mouse, in vivo, po
Method in brief: (§4)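 Mixed-sex ICR/Ha mice (10–20 g) were infected intraperitoneally with 50–100 LD50 of HSV-1 Schooler. Oral dosing of 0.1 mL twice daily for 7 days began immediately after infection. Groups were of about 10 mice. Deaths were recorded daily for 15 days, giving survivors/total and mean survival time with 95% CI. Significance was judged against placebo-treated infected mice using transformed survival times.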

Human alphaherpesvirus 1 [10] = assay: Efficacy was evaluated against Systemic HSV-1 infection in mice at a daily dose of 3.1 mg/kg administered subcutaneously.; type: ADME, organism-based; design: dose 3.1 mg/kg, route subcutaneous; details: mouse, in vivo, sc; method in brief: as §2
Human alphaherpesvirus 1 [11] = assay: Efficacy was evaluated against Systemic HSV-1 infection in mice at a daily dose of 3.1 mg/kg administered orally.; type: ADME, organism-based; design: dose 3.1 mg/kg; details: mouse, in vivo, po; method in brief: as §4
Human alphaherpesvirus 1 [12] = assay: Efficacy was evaluated against Oraficial HSV-1 infection in mice with lesions administered orally at a dose 50 mg/kg per day.; type: ADME, organism-based; design: route oral; details: mouse, in vivo, po; method in brief: as §3
Human alphaherpesvirus 1 [13] = assay: Efficacy was evaluated against Oraficial HSV-1 infection in mice with lesions administered topically at a dose 0.02 mg/kg per day.; type: ADME, organism-based; details: mouse, in vivo; method in brief: as §1
Human alphaherpesvirus 1 [14] = assay: Efficacy was evaluated against Oraficial HSV-1 infection in mice with lesions administered orally at a dose 0.8 mg/kg per day.; type: ADME, organism-based; design: route oral; details: mouse, in vivo, po; method in brief: as §3
Human alphaherpesvirus 1 [15] = assay: Efficacy was evaluated against Oraficial HSV-1 infection in mice with lesions administered orally at a dose 12.5 mg/kg per day.; type: ADME, organism-based; design: route oral; details: mouse, in vivo, po; method in brief: as §3
Human alphaherpesvirus 1 [16] = assay: Efficacy was evaluated against Oraficial HSV-1 infection in mice with lesions administered topically at a dose 0.06 mg/kg per day.; type: ADME, organism-based; details: mouse, in vivo; method in brief: as §1
Human alphaherpesvirus 1 [17] = assay: Efficacy was evaluated against Oraficial HSV-1 infection in mice with lesions administered topically at a dose 0.25 mg/kg per day.; type: ADME, organism-based; details: mouse, in vivo; method in brief: as §1
Human alphaherpesvirus 1 [18] = assay: Efficacy was evaluated against Oraficial HSV-1 infection in mice with lesions administered orally at a dose 12.5 mg/kg per day; Tested mice 10; type: organism-based; design: route oral; details: mouse, in vivo, po; method in brief: as §3
Human alphaherpesvirus 1 [19] = assay: Efficacy was evaluated against Oraficial HSV-1 infection in mice with lesions administered orally at a dose 3.1 mg/kg per day; Tested mice 10; type: organism-based; design: route oral; details: mouse, in vivo, po; method in brief: as §3
Human alphaherpesvirus 1 [20] = assay: Efficacy was evaluated against Oraficial HSV-1 infection in mice with lesions administered orally at a dose 50 mg/kg per day; Tested mice 10; type: organism-based; design: route oral; details: mouse, in vivo, po; method in brief: as §3
Human alphaherpesvirus 1 [21] = assay: Efficacy was evaluated against Systemic HSV-1 infection in mice at a daily dose of 0.8 mg/kg administered subcutaneously; Tested mice 10; type: organism-based; design: dose 0.8 mg/kg, route subcutaneous; details: mouse, in vivo, sc; method in brief: as §2
Human alphaherpesvirus 1 [22] = assay: Efficacy was evaluated against Systemic HSV-1 infection in mice at a daily dose of 12.5 mg/kg administered subcutaneously; Tested mice 10; type: organism-based; design: dose 12.5 mg/kg, route subcutaneous; details: mouse, in vivo, sc; method in brief: as §2
Human alphaherpesvirus 1 [23] = assay: Efficacy was evaluated against Systemic HSV-1 infection in mice at a daily dose of 12.5 mg/kg administered orally; Tested mice 9; type: organism-based; design: dose 12.5 mg/kg; details: mouse, in vivo, po; method in brief: as §4
Human alphaherpesvirus 1 [24] = assay: Efficacy was evaluated against Systemic HSV-1 infection in mice at a daily dose of 3.1 mg/kg administered subcutaneously; Tested mice 10; type: ADME, organism-based; design: dose 3.1 mg/kg, route subcutaneous; details: mouse, in vivo, sc; method in brief: as §2
Human alphaherpesvirus 1 [25] = assay: Efficacy was evaluated against Systemic HSV-1 infection in mice at a daily dose of 3.1 mg/kg administered orally; Tested mice 10; type: organism-based; design: dose 3.1 mg/kg; details: mouse, in vivo, po; method in brief: as §4
Human alphaherpesvirus 1 [26] = assay: Efficacy was evaluated against Systemic HSV-1 infection in mice at a daily dose of 50 mg/kg administered orally; Tested mice 10; type: organism-based; design: dose 50 mg/kg; details: mouse, in vivo, po; method in brief: as §4
Human alphaherpesvirus 1 [27] = assay: Evaluated for DNA polymerase inhibition activity against herpes simplex virus-1 (HSV-1); type: functional
Method in brief: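 Step II mixture supplied the phosphorylated test material. Step I: compound with HSV-1 thymidine kinase, 4 h, 37 °C. Step II: then HSV-1-infected HeLa crude extract plus GMP kinase, overnight, 30 °C. A 20 μL sample went to a 1 h, 37 °C DNA polymerase assay at pH 8 with activated salmon sperm DNA, 0.05 mM each dNTP ([³H]dTTP) and infected HeLa extract. (NH₄)₂SO₄ 0.1 M was present for the viral enzyme and omitted for the cellular polymerases. Read-out: TCA-precipitable radioactivity.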

Human alphaherpesvirus 1 [28] = assay: In vitro anti viral activity tested against HSV-1(Schooler) virus on Rabbit kidney cell cultures; 0.5-1.5; type: functional; details: Human alphaherpesvirus 1, kidney; read-out: ED50 (the source's name)
Method in brief: (§5)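 Confluent primary rabbit kidney monolayers were preincubated with serial drug dilutions in EMEM with 2% fetal calf serum and neomycin. They were then challenged with about 10 TCID50 of HSV-1 Schooler or HSV-2 Curtis and incubated at 37 °C. Cytopathology was scored on day 5. ED50 is the concentration preventing cytopathology in half of the infected cultures.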

Human alphaherpesvirus 2 = assay: In vitro anti viral activity tested against HSV-2(Curtis) virus on Rabbit kidney cell cultures; 1-3; type: functional; details: Human alphaherpesvirus 2, kidney; read-out: ED50 (the source's name); method in brief: as §5
Human alphaherpesvirus 1 [29] = assay: Efficacy was evaluated against Systemic HSV-1 infection in mice at a daily dose of 50 mg/kg administered orally.; type: ADME, organism-based; design: dose 50 mg/kg; details: mouse, in vivo, po; method in brief: as §4
[30] = system: DNA polymerase (Homo sapiens); assay: Evaluated for DNA polymerase inhibition activity against HeLa cells.
Human betaherpesvirus 5 = assay: In vitro anti viral activity tested against HCMV(AD169) virus on MRC-5 cell monolayers; NA=Not active at 25 ug/mL; type: functional, organism-based; details: MRC5
Method in brief: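 MRC-5 monolayers were infected with HCMV AD169 for 1 h at 37 °C. Compound diluted in maintenance medium was then added and incubation continued for 7 days at 37 °C. Monolayers were stained and plaques counted. ED50 is the concentration reducing plaque number by 50%.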

SMILES: Nc1nc(O)c2ncn(COCC(O)CO)c2n1 (single isomer, unassigned; form 2) [listing 1 of 2 here]
- Average lesion score (Human alphaherpesvirus 1 [1]): 0.4
- Average survival (Human alphaherpesvirus 1 [2]): 6.7 days
- Mice with lesions (Human alphaherpesvirus 1 [3]): 9
- Mice with lesions (Human alphaherpesvirus 1 [4]): 9
- Mice with lesions (Human alphaherpesvirus 1 [5]): 6
- Mice with lesions (Human alphaherpesvirus 1 [6]): 5
- Mice with lesions (Human alphaherpesvirus 1 [7]): 2
- Average survival (Human alphaherpesvirus 1 [8]): 10.7 days
- Average survival (Human alphaherpesvirus 1 [9]): 8.1 days
- Average survival (Human alphaherpesvirus 1 [10]): 7.6 days
- Average survival (Human alphaherpesvirus 1 [11]): 6.9 days
- Average lesion score (Human alphaherpesvirus 1 [12]): 0.15
- Average lesion score (Human alphaherpesvirus 1 [13]): 2.75
- Average lesion score (Human alphaherpesvirus 1 [14]): 3.45
- Average lesion score (Human alphaherpesvirus 1 [15]): 0.75
- Average lesion score (Human alphaherpesvirus 1 [16]): 1.4
- Average lesion score (Human alphaherpesvirus 1 [17]): 1.35
- Mice with lesions (Human alphaherpesvirus 1 [18]): 5
- Mice with lesions (Human alphaherpesvirus 1 [19]): 8
- Mice with lesions (Human alphaherpesvirus 1 [20]): 1
- Survivors (Human alphaherpesvirus 1 [21]): 0
- Survivors (Human alphaherpesvirus 1 [22]): 4
- Survivors (Human alphaherpesvirus 1 [23]): 0
- Survivors (Human alphaherpesvirus 1 [24]): 1
- Survivors (Human alphaherpesvirus 1 [25]): 0
- Survivors (Human alphaherpesvirus 1 [26]): 3
- Inhibition (Human alphaherpesvirus 1 [27]): 57%
- EC50 (Human alphaherpesvirus 1 [28]): 0.5 µg/mL (≈ 1.96 µM)
- EC50 (Human alphaherpesvirus 2): 1 µg/mL (≈ 3.92 µM)
- Average survival (Human alphaherpesvirus 1 [29]): 12.9 days
- Inhibition [30]: 10%

SMILES: Nc1nc(O)c2ncn(COCC(O)CO)c2n1 (single isomer, unassigned; form 2) [listing 2 of 2 here]
- ED50 (Human betaherpesvirus 5): inactive
